Most compounds without a hit are left out; they make up all but 5.8% or so of the library.
T cruzi growth-1 – blocks T. cruzi growth in NIH3T3 culture; T. cruzi beta-gal in NIH3T3, GalScreen luminescence, 90 h; inhibition, % at 8.34 µM; 5.9% of 77,000 active; AID 624255;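 active = mean inhibition above about 93%, with at least 55% of replicates each passing it, limit read from the data, passing the limit was not always enough; inconclusive = only one of those two conditions holds; inactive = neither condition holds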
KDM4C inh – blocks human GASC-1 (KDM4C) demethylase activity; 0.15% of 96,000 active; inhibition, % at 12.5 µM; Q9H3R0; AID 720574; GST-KDM4C 2-372, H3K9me3 peptide, LANCE TR-FRET;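 active = mean replicate inhibition above about 25%, with at least 55% of replicates also reaching it, limit read from the data, passing the limit was not always enough; inconclusive = only one of those two conditions met; inactive = neither condition met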
Target sequence (Q9H3R0 2-372 limits assumed): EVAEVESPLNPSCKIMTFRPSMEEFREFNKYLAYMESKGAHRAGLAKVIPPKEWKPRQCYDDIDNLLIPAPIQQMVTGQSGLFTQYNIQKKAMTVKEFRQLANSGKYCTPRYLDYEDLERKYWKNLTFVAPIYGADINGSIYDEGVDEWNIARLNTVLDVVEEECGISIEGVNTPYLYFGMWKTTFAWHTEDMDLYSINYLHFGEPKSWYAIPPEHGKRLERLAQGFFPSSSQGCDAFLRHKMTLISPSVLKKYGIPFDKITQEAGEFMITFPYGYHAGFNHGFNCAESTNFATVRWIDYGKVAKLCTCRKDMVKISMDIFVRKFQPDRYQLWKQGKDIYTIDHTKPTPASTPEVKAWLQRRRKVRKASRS
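Material: GST-tagged GASC-1 (JMJD2C) catalytic fragment, aa 2-372 / Quantity: enzyme final amount 10 nM / Medium: HEPES buffer, pH 7.5, plus ascorbate / Doses: one test concentration per compound / Incubation: 30 min reaction, 60 min detection, RT / Measured by: LANCE TR-FRET / Read-out: inhibition from TR-FRET ratio decrease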
IDH1 mut inh – inhibitors of human IDH1 R132H | O75874 | IDH1 R132H reductase, diaphorase/resazurin fluorescence, 60 min | inhibition, % at 10 µM | 0.18% of 70,000 active | AID 624101; in the data active = inhibition above about 34%; inconclusive = no clear call, values can overlap the other calls; inactive = below about 11%
Target sequence (O75874 whole entry R132H): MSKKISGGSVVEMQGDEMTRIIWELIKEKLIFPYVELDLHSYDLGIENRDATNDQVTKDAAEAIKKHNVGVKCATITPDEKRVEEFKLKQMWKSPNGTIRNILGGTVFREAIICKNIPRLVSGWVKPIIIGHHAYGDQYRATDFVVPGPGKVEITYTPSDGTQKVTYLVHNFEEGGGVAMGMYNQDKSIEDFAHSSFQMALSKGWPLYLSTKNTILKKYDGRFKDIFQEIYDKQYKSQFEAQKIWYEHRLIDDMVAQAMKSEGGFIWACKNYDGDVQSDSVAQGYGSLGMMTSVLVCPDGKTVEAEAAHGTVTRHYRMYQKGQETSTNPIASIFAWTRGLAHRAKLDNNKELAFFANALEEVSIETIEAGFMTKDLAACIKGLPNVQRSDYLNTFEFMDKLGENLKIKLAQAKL
Pf Dd2 growth – inhibitors of Plasmodium falciparum Dd2 growth; P. falciparum Dd2 growth, SYBR Green, 72 h; active compounds read low; activity change, % at 10 µM; 2.3% of 94,000 active; AID 1159554; in the data active = activity change below about -80%; inconclusive = no clear call, values can overlap the other calls
T cruzi growth-2 – blocks T. cruzi growth in NIH3T3 host cells; 72% of 5,600 active; AID 651739; shares compounds with T cruzi growth-1; T. cruzi beta-gal in NIH3T3, GalScreen luminescence, 90 h; inhibition, % at 8.35 µM;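 active = mean replicate inhibition above about 95% and at least 55% of replicates individually reaching it, limit read from the data; inconclusive = only one of the two criteria is met; inactive = neither criterion is met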
T cruzi growth-3 – inhibitors of T. cruzi proliferation; shares compounds with T cruzi growth-1; T. cruzi beta-gal in NIH3T3, GalScreen luminescence, 90 h; inhibition, % at 2.09 µM; 21% of 5,600 active; AID 651740;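 active = mean inhibition above about 95%, with at least 55% of replicates also reaching it, limit read from the data; inconclusive = meets just one of the two conditions; inactive = meets neither condition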
3T3 cytotox – cytotoxicity in mouse NIH/3T3 fibroblasts; shares compounds with T cruzi growth-1; NIH/3T3 viability, CellTiter-Glo ATP luminescence, 90 h; cytotoxicity (signal decrease), % at 8.35 µM; 14% of 5,600 active; AID 651742;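 active = mean signal decrease across replicates above about 35% based on untreated-well scatter, with enough replicates individually passing, limit read from the data; inconclusive = no rule stated though some were filed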
3T3 cytotox 2 – cytotoxicity in mouse NIH/3T3 fibroblasts; shares compounds with T cruzi growth-1; inhibition, % at 24.9 µM; NIH/3T3 viability, CellTiter-Glo ATP luminescence, 90 h; AID 651744; 56% of 5,600 active;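 active = mean loss of cell viability signal at or above a set limit, and enough replicates individually reaching it; inconclusive = meets only the mean limit or only the replicate share; inactive = meets neither condition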
Large screens that a line does not name were inactive (follow-up assays come after a bar, where shown).

COc1ccc(CN(C)C[C@H]2Oc3ccc(NS(=O)(=O)c4ccc(OC)cc4)cc3CC(=O)N([C@H](C)CO)C[C@H]2C)cc1	none (no result: IDH1 mut inh)
COCC#Cc1ccc2c(c1)O[C@H](CN(C)CC1CCCC1)[C@@H](C)CN([C@H](C)CO)S2(=O)=O	T cruzi growth-1 inconclusive | T cruzi growth-2 99 | T cruzi growth-3 inactive | 3T3 cytotox inactive | 3T3 cytotox 2 50
CCCNC(=O)N1[C@@H](C#N)[C@@H](c2ccccc2)[C@@H]1CO	none (no result: IDH1 mut inh)
CCCN(C)C[C@@H]1Oc2cc(C#Cc3ccccc3)ccc2S(=O)(=O)N([C@H](C)CO)C[C@@H]1C	none
Cc1ccc([N+](=O)[O-])cc1NC(=O)CN(Cc1ccccc1)S(C)(=O)=O	none (no result: T cruzi growth-1, KDM4C inh, Pf Dd2 growth)
Cc1noc(C)c1S(=O)(=O)Nc1ccc2c(c1)C(=O)N([C@H](C)CO)C[C@H](C)[C@H](CN(C)Cc1ccc(C(=O)O)cc1)OCCCC[C@H](C)O2	none (no result: IDH1 mut inh)
CN(C)CCCNC(=O)[C@@H]1[C@@H](CO)[C@@H]2Cn3c(ccc(C4=CCCCC4)c3=O)[C@H]1N2Cc1cocn1	none (no result: IDH1 mut inh)
CC(=O)N1CCCCN2[C@H](CO)[C@@H](c3ccc(-c4ccc(C)cc4)cc3)[C@H]2C1	T cruzi growth-1 106 (no result: IDH1 mut inh) | T cruzi growth-2 inactive | T cruzi growth-3 inactive | 3T3 cytotox inactive | 3T3 cytotox 2 74
CC=Cc1ccc2n(c1=O)C[C@H]1[C@H](CO)[C@@H](C(=O)NCCC)[C@@H]2N1C(=O)C1CC1 (mixture of isomers)	T cruzi growth-1 112 (no result: IDH1 mut inh) | T cruzi growth-2 99 | T cruzi growth-3 inactive | 3T3 cytotox inactive | 3T3 cytotox 2 inactive
Cc1noc(C)c1S(=O)(=O)Nc1ccc2c(c1)C(=O)N([C@@H](C)CO)C[C@@H](C)[C@@H](CN(C)C(=O)Nc1ccc(C(F)(F)F)cc1)OCCCC[C@@H](C)O2	T cruzi growth-1 inconclusive (no result: IDH1 mut inh) | T cruzi growth-2 96 | T cruzi growth-3 102 | 3T3 cytotox inactive | 3T3 cytotox 2 inconclusive
C[C@@H]1CN([C@@H](C)CO)S(=O)(=O)c2ccc(-c3cccc(C#N)c3)cc2O[C@H]1CN(C)C(=O)c1ccccc1	none
CCOC(=O)c1c(NC(=O)COc2ccccc2C)sc2c1CCC2	none (no result: T cruzi growth-1, KDM4C inh, Pf Dd2 growth)
COc1ccc(NC(=O)N2CCCCN3[C@H](C2)[C@H](c2ccc(C#Cc4ccccc4)cc2)[C@@H]3CO)cc1	T cruzi growth-1 99 (no result: KDM4C inh, IDH1 mut inh) | T cruzi growth-2 109 | T cruzi growth-3 inactive | 3T3 cytotox inactive | 3T3 cytotox 2 56
C[C@@H]1CN([C@@H](C)CO)C(=O)c2cc(NS(=O)(=O)c3ccc(Cl)cc3)ccc2O[C@@H](C)CCCCO[C@@H]1CN(C)C(=O)Nc1ccccc1	T cruzi growth-1 100.2 | T cruzi growth-2 97.9 | T cruzi growth-3 inactive | 3T3 cytotox inactive | 3T3 cytotox 2 24.2
C[C@H](CO)N1C[C@H](C)[C@H](CN(C)S(=O)(=O)c2ccc(Cl)cc2)Oc2ccc(NS(C)(=O)=O)cc2C1=O	none
CC(C)NC(=O)N[C@@H]1CC[C@@H](CCNC(=O)C2CC2)O[C@@H]1CO	none (no result: T cruzi growth-1)
C[C@@H]1CN([C@H](C)CO)C(=O)c2cc(NC(=O)Nc3ccc(C(F)(F)F)cc3)ccc2O[C@@H](C)CCCCO[C@@H]1CN(C)Cc1ccc2c(c1)OCO2	T cruzi growth-1 inconclusive (no result: IDH1 mut inh) | T cruzi growth-2 inactive | T cruzi growth-3 120.0 | 3T3 cytotox inconclusive | 3T3 cytotox 2 102.4
COc1ccc(S(=O)(=O)N(C)C[C@H]2OCc3ccccc3-c3c(n(C)c4ccccc34)C(=O)N([C@H](C)CO)C[C@H]2C)cc1	none
CC=Cc1ccc2n(c1=O)C[C@@H]1[C@@H](CO)[C@H](C(=O)Nc3ccc(-c4ccccc4)cc3)[C@H]2N1C(=O)CC (mixture of isomers)	T cruzi growth-1 135 (no result: IDH1 mut inh, Pf Dd2 growth) | T cruzi growth-2 103 | T cruzi growth-3 inactive | 3T3 cytotox inactive | 3T3 cytotox 2 48
C[C@H]1CN([C@@H](C)CO)C(=O)c2cccc(NC(=O)c3ccncc3)c2O[C@H]1CN(C)Cc1ccncc1	none (no result: IDH1 mut inh)
C[C@H](CO)N1C[C@H](C)[C@H](CN(C)C(=O)CC2CC2)Oc2cc(C#CCN(C)C)ccc2S1(=O)=O	none
Cc1cccc(-c2ccc([C@@H]3[C@@H](CO)N4CCCCN(S(=O)(=O)c5cn(C)cn5)C[C@H]34)cc2)c1	T cruzi growth-1 102 (no result: IDH1 mut inh) | T cruzi growth-2 inactive | T cruzi growth-3 inactive | 3T3 cytotox inactive | 3T3 cytotox 2 inactive
Cc1ccc(S(=O)(=O)Nc2ccc3c(c2)C(=O)N([C@@H](C)CO)C[C@H](C)[C@H](CN(C)Cc2ccc4c(c2)OCO4)OCCCC[C@@H](C)O3)cc1	none (no result: IDH1 mut inh)
C[C@@H]1CN([C@H](C)CO)C(=O)c2cc(NC(=O)Cc3ccccc3)ccc2O[C@@H]1CN(C)Cc1ccc(Cl)c(Cl)c1	T cruzi growth-1 109 | T cruzi growth-2 109 | T cruzi growth-3 inactive | 3T3 cytotox inactive | 3T3 cytotox 2 93
O=C(Nc1ccccc1F)N1CCCCN2[C@H](CO)[C@H](c3ccc(-c4cccnc4)cc3)[C@@H]2C1	T cruzi growth-1 113 (no result: IDH1 mut inh) | T cruzi growth-2 105 | T cruzi growth-3 inactive | 3T3 cytotox inactive | 3T3 cytotox 2 inactive
COc1ccc(NC(=O)Nc2cccc3c2O[C@H](CN(C)C(=O)Nc2ccccc2)[C@@H](C)CN([C@H](C)CO)C3=O)cc1	none
C[C@H](CO)N1C[C@H](C)[C@@H](CN(C)Cc2ccc(Cl)c(Cl)c2)OCCCC[C@H](C)Oc2ccc(NC(=O)Nc3cccc4ccccc34)cc2C1=O	T cruzi growth-1 122 (no result: IDH1 mut inh) | T cruzi growth-2 111 | T cruzi growth-3 106 | 3T3 cytotox inactive | 3T3 cytotox 2 inactive
C[C@@H]1CN([C@@H](C)CO)C(=O)Cc2cc(NC(=O)Nc3cccc4ccccc34)ccc2O[C@H]1CN(C)Cc1ccc(Oc2ccccc2)cc1	T cruzi growth-1 inconclusive | T cruzi growth-2 105.1 | T cruzi growth-3 107.5 | 3T3 cytotox inactive | 3T3 cytotox 2 inactive
COc1ccc(NC(=O)Nc2ccc3c(c2)C(=O)N([C@@H](C)CO)C[C@@H](C)[C@H](CN(C)CC2CCCCC2)OCCCC[C@@H](C)O3)cc1	T cruzi growth-1 inconclusive (no result: IDH1 mut inh) | T cruzi growth-2 98.5 | T cruzi growth-3 inactive | 3T3 cytotox inactive | 3T3 cytotox 2 103.8
C[C@H](CO)N1C[C@H](C)[C@H](CN(C)S(=O)(=O)c2cccc(F)c2)Oc2ncc(C#Cc3ccc(F)cc3)cc2C1=O	none
CC(C)C#Cc1ccc([C@@H]2[C@@H](CO)N(C(=O)c3ccccn3)[C@H]2C#N)cc1	none (no result: IDH1 mut inh)
